Results taken from ChEMBL document CHEMBL3425488, “Novel histone deacetylase inhibitors induce growth arrest, apoptosis, and differentiation in sarcoma cancer stem cells” (J Med Chem, 2015).

Tests used:
[1] = molecular target: T1, Polyamine deacetylase HDAC10 (Homo sapiens, UniProt Q969S8); assay: Inhibition of recombinant HDAC10 (unknown origin) by homogeneous fluorescence release assay
T1 sequence (Q969S8 whole entry): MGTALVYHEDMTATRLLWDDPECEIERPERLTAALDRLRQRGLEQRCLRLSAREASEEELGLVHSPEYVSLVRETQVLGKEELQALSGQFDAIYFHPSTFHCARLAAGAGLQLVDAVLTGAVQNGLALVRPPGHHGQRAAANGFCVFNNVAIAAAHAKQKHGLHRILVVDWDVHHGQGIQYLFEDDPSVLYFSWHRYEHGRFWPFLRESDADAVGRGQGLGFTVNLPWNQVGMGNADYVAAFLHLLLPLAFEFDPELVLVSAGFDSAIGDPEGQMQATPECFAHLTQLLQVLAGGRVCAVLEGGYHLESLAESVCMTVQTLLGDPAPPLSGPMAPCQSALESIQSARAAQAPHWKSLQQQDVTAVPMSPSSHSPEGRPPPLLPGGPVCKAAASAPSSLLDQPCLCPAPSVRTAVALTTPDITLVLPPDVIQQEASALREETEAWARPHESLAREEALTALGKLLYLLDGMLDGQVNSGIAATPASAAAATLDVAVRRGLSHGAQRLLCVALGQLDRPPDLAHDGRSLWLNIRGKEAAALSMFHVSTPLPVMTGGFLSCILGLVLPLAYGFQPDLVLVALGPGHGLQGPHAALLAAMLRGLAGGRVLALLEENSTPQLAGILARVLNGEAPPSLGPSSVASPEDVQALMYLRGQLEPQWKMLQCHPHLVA

[2] = molecular target: Histone deacetylase 1 (Homo sapiens, UniProt Q13547); assay: Inhibition of recombinant HDAC1 (unknown origin) by homogeneous fluorescence release assay
[3] = molecular target: T2, Protein deacetylase HDAC6 (Homo sapiens, UniProt Q9UBN7); assay: Inhibition of recombinant HDAC6 (unknown origin) by homogeneous fluorescence release assay
T2 sequence (Q9UBN7 whole entry): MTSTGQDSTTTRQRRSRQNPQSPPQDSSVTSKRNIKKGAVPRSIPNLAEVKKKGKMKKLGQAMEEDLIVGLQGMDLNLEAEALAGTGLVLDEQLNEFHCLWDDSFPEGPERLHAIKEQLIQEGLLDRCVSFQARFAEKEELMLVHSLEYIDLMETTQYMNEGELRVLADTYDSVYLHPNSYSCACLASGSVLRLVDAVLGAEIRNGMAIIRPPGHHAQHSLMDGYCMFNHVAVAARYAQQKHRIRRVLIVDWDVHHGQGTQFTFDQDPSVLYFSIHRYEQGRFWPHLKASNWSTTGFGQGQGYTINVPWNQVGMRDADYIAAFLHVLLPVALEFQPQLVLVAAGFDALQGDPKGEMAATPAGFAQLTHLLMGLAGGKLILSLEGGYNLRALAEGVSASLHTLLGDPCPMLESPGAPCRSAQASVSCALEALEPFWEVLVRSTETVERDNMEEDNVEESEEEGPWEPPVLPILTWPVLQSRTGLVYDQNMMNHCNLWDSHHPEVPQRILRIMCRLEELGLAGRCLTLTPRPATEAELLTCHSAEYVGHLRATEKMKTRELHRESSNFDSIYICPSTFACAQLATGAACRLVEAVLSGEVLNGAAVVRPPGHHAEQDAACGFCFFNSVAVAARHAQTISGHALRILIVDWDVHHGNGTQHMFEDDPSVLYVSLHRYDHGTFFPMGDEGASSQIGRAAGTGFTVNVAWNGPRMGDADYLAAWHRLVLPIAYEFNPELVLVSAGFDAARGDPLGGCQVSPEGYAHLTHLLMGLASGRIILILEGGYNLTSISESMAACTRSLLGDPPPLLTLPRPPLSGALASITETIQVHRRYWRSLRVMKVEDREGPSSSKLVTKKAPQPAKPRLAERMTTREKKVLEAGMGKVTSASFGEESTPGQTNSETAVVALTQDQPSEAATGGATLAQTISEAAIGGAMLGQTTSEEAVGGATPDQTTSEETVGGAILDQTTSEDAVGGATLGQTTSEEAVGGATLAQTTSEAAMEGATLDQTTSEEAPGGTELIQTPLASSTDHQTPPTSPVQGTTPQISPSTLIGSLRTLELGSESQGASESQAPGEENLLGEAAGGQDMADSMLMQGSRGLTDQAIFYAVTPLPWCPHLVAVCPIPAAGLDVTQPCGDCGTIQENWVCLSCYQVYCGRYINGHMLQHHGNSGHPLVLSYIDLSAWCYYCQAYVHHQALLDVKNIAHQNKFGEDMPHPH

[4] = test system: MG-63; assay: Induction of human MG63 cell differentiation assessed as increase in bone nodule formation after 14 days by Alizarin Red S staining-based spectrophotometric analysis; type: functional
Method in brief: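 Cells from dissociated MG-63 sarcospheres were grown in α-MEM with 10% FBS until 70% confluent. They were then switched to mineralization medium (10 mM β-glycerophosphate, 10−8 M dexamethasone, […] ascorbic acid 2-phosphate) and exposed continuously to 0.025–0.5 μM compound for 14 days. After fixation, Alizarin Red S staining (pH 4.2) was eluted with 10% cetylpyridinium chloride and read at 570 nm. Values are OD relative to medium-alone control, in triplicate.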

Chain of Histone deacetylase 1 (Q13547 whole entry): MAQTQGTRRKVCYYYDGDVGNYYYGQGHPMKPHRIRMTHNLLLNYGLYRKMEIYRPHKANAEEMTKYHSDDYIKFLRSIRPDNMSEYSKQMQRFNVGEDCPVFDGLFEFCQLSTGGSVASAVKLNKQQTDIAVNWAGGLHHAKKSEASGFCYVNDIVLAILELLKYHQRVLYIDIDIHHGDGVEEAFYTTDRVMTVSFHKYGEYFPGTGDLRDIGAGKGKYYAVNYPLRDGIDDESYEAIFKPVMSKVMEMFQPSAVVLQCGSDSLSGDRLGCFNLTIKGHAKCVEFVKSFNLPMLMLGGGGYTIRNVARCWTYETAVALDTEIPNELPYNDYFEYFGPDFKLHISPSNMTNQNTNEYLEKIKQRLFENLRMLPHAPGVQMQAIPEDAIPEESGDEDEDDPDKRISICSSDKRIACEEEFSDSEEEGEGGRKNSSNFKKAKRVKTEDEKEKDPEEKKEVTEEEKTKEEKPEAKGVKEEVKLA

Row | Structure (SMILES) | IC50 [1] [nM] | IC50 [2] [nM] | IC50 [3] [nM] | Activity [4]
1 | O=C(/C=C/c1ccc(NC(=O)C(Cc2ccccc2)c2ccccc2)cn1)NO (centres undefined) | 1800 | 1420 | 10 | 
2 | O=C(CCCCSc1nc(-c2ccc(-c3ccccc3)cc2)cc(=O)[nH]1)NO |  |  |  | Dose-dependent effect
